Hits are enriched below; roughly 1.9% of the tested compounds scored in any of these assays.
PGC1a acetyl inh: lowers PGC1a acetylation signal in U2OS cells; AlphaScreen anti-acetyl-lysine; with virally co-expressed GCN5 acetyltransferase; inhibition, % at 15.6 µM; 350,000 compounds, 0.17% hits;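 active means every replicate shows inhibition of at least 40%; inconclusive means mean inhibition at least 40% but some replicate below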
XiGFP reactiv: X-chromosome reactivation activator; XiGFP mouse fibroblasts, % GFP-positive cells imaging, 3 d; cells co-treated with 5-aza-dC sensitizer; scaled so ellipticine positive control = 100%; activation, % at 7.58 µM; 360,000 compounds, 0.055% hits;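 active means mean normalized replicate activation at least 10% and every replicate at or above 10%; inconclusive means only one of the two criteria met; inactive means mean below 10% and not all replicates reach 10%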
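Assay system – SV40-immortalized XiGFP fibroblast cells, line 68-5-11 · Buffer or medium – DMEM supplemented with 5-aza-dC as sensitizing agent · Dosing – one concentration, pinned · Benchmarks – positive control ellipticine, 6 µM final · Times – 3 days compound exposure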
CFTR F508del cor: CFTR F508del correction in bronchial cells. CFBE cells, YFP halide quenching; stimulated with forskolin plus potentiator P3; % fluorescence drop versus neutral controls. activity (quench increase), % at 7.58 µM. 350,000 compounds, 0.36% hits. AID 720511;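 active means mean added fluorescence quench of at least 8% versus neutral control, with both replicates also reaching 8%; inconclusive means only one of the mean or replicate conditions met; inactive means mean below 8% and not both replicates reaching 8%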;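 further: cells transiently co-express mutant CFTR-F508del with the halide-sensitive YFP; corrector assay measuring rescue of mutant channel to the surface after 24 h compound exposure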
FN deposition inh: fibronectin deposition inhibition; AH1F fibroblasts, Alexa488-fibronectin deposition fluorescence, overnight; inhibition, % at 12.6 µM; 350,000 compounds, 0.086% hits; AID 743247;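 active means mean inhibition across replicates of 30% or more, regardless of how many single replicates reach that level; inconclusive means mean under 30% yet at least half of replicates reach 30%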
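Assay system: AH1F fibroblasts assembling fluorescent fibronectin matrix; Amount: 10000 AH1F cells per well; Buffer or medium: DMEM, 2% serum; Probe or stimulus: Alexa488-fibronectin, 24 nM final in well; Doses: single compound dose, delivered by pin transfer; Incubation: 1 h adhesion, overnight exposure; Measured by: fluorescence 485/525 nm; Read-out: fibronectin deposition inhibition.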
Cneo AK release: Cryptococcus neoformans lysis via adenylate kinase release | C. neoformans lysis, adenylate kinase release luminescence, 4 h; normalised: neutral wells 0, clomiphene wells 100 | lysis activity, % at 15 µM | 360,000 compounds, 0.2% hits | AID 651654;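 active means mean lysis activity across replicates of at least 80%, whatever share of replicates individually reach that level; inactive means mean lysis activity below 80%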
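Material – Cryptococcus neoformans yeast cells · Quantity – 5 × 10^6 yeast cells/mL · Buffer or medium – YPD medium · Compound – single dose · Timing – 4 h static compound exposure, 37 °C, read 1 h post-reagent · Signal – adenylate kinase release luminescence · Read-out basis – lysis from increased AK signal · Benchmarks – Clomiphene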
DENV2 CPE: inhibitors of DENV2 cytopathic effect; DENV2-infected cells, cytopathic effect rescue, plate reader; 350,000 compounds, 1.7% hits; CPE inhibition, % at 9.99 µM; in the data active means CPE inhibition above about 20%, passing the limit was not always enough; inconclusive means no clear call, values can overlap the other calls; tested in BHK-21 cells
Numbers stand for hits; . = inactive; ? = inconclusive; / = no result given.

SMILES	PGC1a acetyl inh	XiGFP reactiv	CFTR F508del cor	FN deposition inh	Cneo AK release	DENV2 CPE
O=C(CSc1nccc(=O)[nH]1)N1CCOCC1	.	.	.	.	.	115.2
COc1ccc(OCCCC(=O)OCC(=O)Nc2c(C)nn(-c3ccccc3)c2C)cc1	85	.	.	.	.	.
CN1C(=O)c2cc(NC(=O)c3ccccc3Cl)ccc2OC[C@@H]2O[C@H](CC(=O)O)CC[C@H]21	.	.	.	.	.	.
C[C@@H]1CN([C@@H](C)CO)C(=O)c2cc(-c3cncnc3)cnc2O[C@@H]1CN(C)C(=O)Nc1ccc2c(c1)OCO2	.	.	.	/	.	.
Cc1noc(C)c1NC(=O)Nc1cccc2c1O[C@H](CN(C)Cc1ccc(Oc3ccccc3)cc1)[C@H](C)CN([C@@H](C)CO)C2=O	99.9	.	.	.	.	.
C[C@@H]1CN([C@@H](C)CO)C(=O)c2cc(NC(=O)CCN3CCOCC3)ccc2O[C@@H]1CN(C)Cc1ccc(C(=O)Nc2ccccc2N)cc1	.	.	.	.	/	.
C[C@H]1CN([C@@H](C)CO)C(=O)c2cccc(NC(=O)NC3CCCCC3)c2O[C@@H]1CN(C)CC1CCCCC1	.	.	.	/	.	30
C[C@H](CO)N1C[C@H](C)[C@H](CN(C)C(=O)Nc2ccc(C(F)(F)F)cc2)Oc2c(NC(=O)CCCCCC(=O)Nc3ccccc3N)cccc2C1=O	.	.	.	/	/	34.8
CCOC(=O)CNC(=S)N(Cc1cccs1)C1CCCCC1	/	.	/	.	/	21
C[C@@H]1CCCCO[C@H](CN(C)C(=O)Nc2ccc3c(c2)OCO3)[C@H](C)CN([C@H](C)CO)C(=O)c2cc(NC(=O)NC3CCCCC3)ccc2O1	.	.	.	/	.	41
CC(C)NC(=O)NCC[C@@H]1CC[C@H](NS(=O)(=O)c2ccccc2)[C@H](CO)O1	/	.	/	/	/	/
C[C@@H]1CN([C@@H](C)CO)C(=O)Cc2cc(NS(=O)(=O)c3cccs3)ccc2O[C@@H]1CN(C)S(=O)(=O)c1ccccc1	.	.	.	/	.	.
COc1cccc(CN2CCNC(=O)C2CC(=O)NC2Cc3ccccc3C2)c1 (stereo not drawn)	/	.	.	.	/	.
C[C@H]1CCCCO[C@@H](CN(C)Cc2ccc(C(=O)O)cc2)[C@@H](C)CN([C@@H](C)CO)C(=O)c2cc(NC(=O)c3ccccc3)ccc2O1	.	.	.	.	.	.
CCCC(=O)Nc1ccc2c(c1)C(=O)N(C)C[C@H](OC)[C@@H](C)CN(C(=O)c1cccnc1)[C@@H](C)CO2	.	.	.	.	82	/
CO[C@H]1CN(C)C(=O)c2cc(NC(=O)c3cnccn3)ccc2OC[C@@H](C)N(CC2CC2)C[C@H]1C	.	.	.	.	/	.
O=C1C(=O)c2cccnc2-c2ncccc21	/	.	.	45	/	.
C[C@@H]1CN([C@H](C)CO)C(=O)c2cccc(NS(=O)(=O)c3cccs3)c2O[C@@H]1CN(C)Cc1ccc(C(=O)O)cc1	.	.	.	/	.	.
O=C(NCc1cccnc1)C(=O)NCC(c1ccco1)N1CCOCC1 (stereo not drawn)	.	.	.	.	/	.
C[C@H]1CN([C@@H](C)CO)C(=O)c2cc(-c3cccnc3)cnc2O[C@H]1CN(C)Cc1ccccc1	.	.	.	.	/	/
CC1=C(C)/C(=N\OS(=O)(=O)c2ccc(C)cc2)C=CC1=O	/	.	/	33	/	/
COc1ccccc1C#Cc1ccc2c(c1)O[C@H](CN(C)Cc1cccnc1)[C@H](C)CN([C@@H](C)CO)S2(=O)=O	.	.	8.2	.	.	.
C[C@H](CO)N1C[C@H](C)[C@@H](CN(C)C(=O)Nc2ccc(C(F)(F)F)cc2)OCCCC[C@H](C)Oc2ccc(NS(=O)(=O)c3cccs3)cc2C1=O	.	.	.	/	.	94
CO[C@H]1CN(C)C(=O)c2ccc(NC(=O)Nc3ccccc3)cc2OC[C@H](C)N(C(=O)CN(C)C)C[C@H]1C	.	.	.	.	.	.
COc1ccc2c3c([nH]c2c1)[C@H](CO)N(C(=O)C1CCC1)CC31CN(C(=O)c2ccccn2)C1	.	.	.	/	/	.
SMILES	PGC1a acetyl inh	XiGFP reactiv	CFTR F508del cor	FN deposition inh	Cneo AK release	DENV2 CPE
Cc1ccc(Cc2c(-c3ccc(C)cc3)nc3c(C)cc(Br)cn23)cc1	.	.	11	.	.	.
CSc1ccccc1C(=O)C1CCCN(C(=O)CCc2cccnc2)C1 (stereo not drawn)	.	.	.	45	.	.
CCOC(=O)C1=C(c2ccccc2)NC(=O)NC1c1ccc(O)c(Cl)c1 (stereo not drawn)	.	.	.	48.2	.	.
CC=Cc1ccc2n(c1=O)C[C@@H]1[C@@H](CO)[C@H](C(=O)N(C)C)N(CCC)[C@H]21 (mixture of isomers)	.	.	.	/	/	.
O=C(CN1CCOCC1)N1CCCCN2[C@@H](CO)[C@@H](c3ccc(-c4ccccc4F)cc3)[C@@H]2C1	.	.	.	/	.	?
COc1ccc(CNC(=O)CCc2nnc3ccc(NCCCN4CCCC4=O)nn23)cc1	.	.	.	.	.	.
C[C@@H]1CN([C@H](C)CO)C(=O)c2cc(C#CCc3ccccc3)cnc2O[C@H]1CN(C)C(=O)Cc1cccnc1	.	.	.	/	/	.
C[C@@H]1CN([C@H](C)CO)C(=O)c2cc(NC(=O)Nc3cccc4ccccc34)ccc2O[C@H]1CN(C)S(=O)(=O)c1ccc(Cl)cc1	.	.	.	/	.	.
Cc1cc2nnc(SCC(=O)NCc3cccs3)n2c2ccccc12	.	/	/	.	.	/
CN1C(=O)c2cc(NC(=O)c3ccc(Cl)cc3)ccc2OC[C@@H]2O[C@H](CC(=O)NCc3cccc(F)c3)CC[C@H]21	.	.	12.4	.	.	.
CCNC(=O)[C@H]1[C@H](CO)[C@H]2Cn3c(ccc(-c4ccc(OC)cc4)c3=O)[C@@H]1N2CC	/	.	.	/	.	79
CC(C)NC(=O)Nc1ccc2c(c1)C(=O)N([C@H](C)CO)C[C@@H](C)[C@H](CN(C)C(=O)Nc1ccccc1)OCCCC[C@@H](C)O2	.	.	.	.	117.9	.
C[C@H]1CCCCO[C@H](CN(C)S(C)(=O)=O)[C@@H](C)CN([C@@H](C)CO)C(=O)c2cc(NS(=O)(=O)c3cn(C)cn3)ccc2O1	.	.	.	/	.	.
C[C@@H]1CN([C@@H](C)CO)C(=O)c2cc(NC(=O)CCCN(C)C)ccc2O[C@@H](C)CCCCO[C@@H]1CN(C)Cc1ccc(C(F)(F)F)cc1	110.0	.	.	.	.	.
